Experimental data: ChEMBL document CHEMBL3244376, “Synthesis and biological activity of highly active alpha-aza analogues of luliberin” (1978)
Calls of active or inactive are those of the source. The calls are words filed in the database; no cut-off is given here. Where a SMILES comes first, the peptide text is derived from it. [ ]: non-standard residue; d: D form. The star is where a group is joined. pGlu = O=C1CC[C@@H](C(=O)O)N1; X2 = CN(N*)C(N)=O

What was measured:
Rattus norvegicus [1] = assay: Ovulation-inducing activity in androgen-sterilized constant-estrus rat at 0.062 ug, iv; format: functional, organism-based
Procedure, shortened: (§1)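 Androgen-sterilized constant-estrus rats. Doses are given as μg per rat. The readout is ovulation, scored as the number of animals ovulating out of the number treated at each dose. Groups held 3 to 6 rats.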

Rattus norvegicus [2] = assay: Ovulation-inducing activity in androgen-sterilized constant-estrus rat at 0.031 ug, iv; format: functional, organism-based; procedure, shortened: as §1
Rattus norvegicus [3] = assay: Ovulation-inducing activity in iv dosed androgen-sterilized constant-estrus rat relative to luliberin; format: functional
Rattus norvegicus [4] = assay: Ovulation-inducing activity in androgen-sterilized constant-estrus rat at 0.01 ug, iv; format: functional, organism-based; procedure, shortened: as §1
Rattus norvegicus [5] = assay: Ovulation-inducing activity in androgen-sterilized constant-estrus rat at 0.005 ug, iv; format: functional, organism-based; procedure, shortened: as §1
Rattus norvegicus [6] = assay: Ovulation-inducing activity in androgen-sterilized constant-estrus rat at 0.25 ug, iv; format: functional, organism-based; procedure, shortened: as §1
Rattus norvegicus [7] = assay: Ovulation-inducing activity in androgen-sterilized constant-estrus rat at 1.0 ug, iv; format: functional, organism-based; procedure, shortened: as §1
Rattus norvegicus [8] = assay: Ovulation-inducing activity in androgen-sterilized constant-estrus rat at 0.10 ug, iv; format: functional, organism-based; procedure, shortened: as §1
Rattus norvegicus [9] = assay: Ovulation-inducing activity in androgen-sterilized constant-estrus rat at 0.05 ug, iv; format: functional, organism-based; procedure, shortened: as §1
Rattus norvegicus [10] = assay: Ovulation-inducing activity in androgen-sterilized constant-estrus rat at 0.001 ug, iv; format: functional, organism-based; procedure, shortened: as §1
Rattus norvegicus [11] = assay: Ovulation-inducing activity in androgen-sterilized constant-estrus rat at 0.125 ug, iv; format: functional, organism-based; procedure, shortened: as §1
Rattus norvegicus [12] = assay: Ovulation-inducing activity in androgen-sterilized constant-estrus rat at 10 ug, iv; format: functional, organism-based; procedure, shortened: as §1
Rattus norvegicus [13] = assay: Ovulation-inducing activity in androgen-sterilized constant-estrus rat at 0.0025 ug, iv; format: functional, organism-based; procedure, shortened: as §1

Q: Which results are given for CC(C)C[C@H](NC(=O)[C@@H](Cc1c[nH]c2ccccc12)NC(=O)[C@H](Cc1ccc(O)cc1)NC(=O)[C@H](CO)NC(=O)[C@H](Cc1c[nH]c2ccccc12)NC(=O)[C@H](Cc1cnc[nH]1)NC(=O)[C@@H]1CCC(=O)N1)C(=O)N[C@@H](CCCNC(=N)N)C(=O)N1CCC[C@H]1C(=O)NNC(N)=O?
A: Activity (Rattus norvegicus [1]): Active; Activity (Rattus norvegicus [2]): inactive; fold change (FC) (Rattus norvegicus [3]): 5

Q: How did the Activity (Rattus norvegicus [4]) turn out when CC(C)C[C@@H](C(=O)N[C@@H](CCCNC(=N)N)C(=O)N1CCC[C@H]1C(=O)NNC(N)=O)N(C)C(=O)[C@@H](Cc1ccccc1)NC(=O)[C@H](Cc1ccc(O)cc1)NC(=O)[C@H](CO)NC(=O)[C@H](Cc1c[nH]c2ccccc12)NC(=O)[C@H](Cc1cnc[nH]1)NC(=O)[C@@H]1CCC(=O)N1 was run?
A: Active

Q: What about the Activity (Rattus norvegicus [5]) of the same molecule?
A: inactive

Q: Which Activity (Rattus norvegicus [6]) does the source give for CC(C)C[C@H](NC(=O)CNC(=O)[C@H](Cc1ccc(O)cc1)NC(=O)[C@H](CO)NC(=O)[C@H](Cc1c[nH]c2ccccc12)NC(=O)[C@H](Cc1cnc[nH]1)NC(=O)[C@@H]1CCC(=O)N1)C(=O)N[C@@H](CCCNC(=N)N)C(=O)N1CCC[C@H]1C(=O)NN(C)C(N)=O ([pGlu]HWSYGLRP-X2) here?
A: inactive

Q: And the Activity (Rattus norvegicus [7])?
A: Active

Q: For CC(C)C[C@@H](C(=O)N[C@@H](CCCNC(=N)N)C(=O)N1CCC[C@H]1C(=O)NNC(N)=O)N(C)C(=O)[C@@H](Cc1ccccc1)NC(=O)[C@H](Cc1ccc(OC(C)(C)C)cc1)NC(=O)[C@H](CO)NC(=O)[C@H](Cc1c[nH]c2ccccc12)NC(=O)[C@H](Cc1cnc[nH]1)NC(=O)[C@@H]1CCC(=O)N1, which Activity (Rattus norvegicus [8]) is on record?
A: Active

Q: And the “fold change (FC)” value (Rattus norvegicus [3])?
A: 5

Q: How did the Activity (Rattus norvegicus [8]) turn out when CCNC(=O)[C@@H]1CCCN1C(=O)[C@H](CCCNC(=N)N)NC(=O)[C@H](CC(C)C)NC(=O)[C@@H](COC(C)(C)C)NC(=O)[C@H](Cc1ccc(O)cc1)NC(=O)[C@H](CO)NC(=O)[C@H](Cc1c[nH]c2ccccc12)NC(=O)[C@H](Cc1cnc[nH]1)NC(=O)[C@@H]1CCC(=O)N1 was run?
A: Active

Q: Which results are given for CC(C)C[C@H](NC(=O)[C@@H](CO)NC(=O)[C@H](Cc1ccc(O)cc1)NC(=O)[C@H](CO)NC(=O)[C@H](Cc1c[nH]c2ccccc12)NC(=O)[C@H](Cc1cnc[nH]1)NC(=O)[C@@H]1CCC(=O)N1)C(=O)N[C@@H](CCCNC(=N)N)C(=O)N1CCC[C@H]1C(=O)NNC(N)=O?
A: Activity (Rattus norvegicus [9]): Active; Activity (Rattus norvegicus [10]): inactive

Q: CCNC(=O)N1CCCN1C(=O)[C@H](CCCNC(=N)N)NC(=O)[C@H](CC(C)C)NC(=O)[C@@H](Cc1ccccc1)NC(=O)[C@H](Cc1ccc(O)cc1)NC(=O)[C@H](CO)NC(=O)[C@H](Cc1c[nH]c2ccccc12)NC(=O)[C@H](Cc1cnc[nH]1)NC(=O)[C@@H]1CCC(=O)N1 was tested. Which Activity (Rattus norvegicus [11]) did it give?
A: inactive

Q: And the Activity (Rattus norvegicus [7])?
A: Active

Q: Which Activity (Rattus norvegicus [12]) does the source give for CC(C)C[C@H](NC(=O)N(Cc1ccccc1)NC(=O)[C@H](Cc1ccc(O)cc1)NC(=O)[C@H](CO)NC(=O)[C@H](Cc1c[nH]c2ccccc12)NC(=O)[C@H](Cc1cnc[nH]1)NC(=O)[C@@H]1CCC(=O)N1)C(=O)N[C@@H](CCCNC(=N)N)C(=O)N1CCC[C@H]1C(=O)NNC(N)=O here?
A: Active

Q: Which results are given for CC(C)C[C@H](NC(=O)[C@@H](Cc1ccccc1)NC(=O)[C@H](Cc1ccc(O)cc1)NC(=O)[C@H](CO)NC(=O)[C@H](Cc1c[nH]c2ccccc12)NC(=O)[C@H](Cc1cnc[nH]1)NC(=O)[C@@H]1CCC(=O)N1)C(=O)N[C@@H](CCCNC(=N)N)C(=O)N1CCC[C@H]1C(=O)NCC(N)=O?
A: Activity (Rattus norvegicus [4]): Active; Activity (Rattus norvegicus [5]): inactive

Q: CC(C)C[C@H](NC(=O)[C@@H](Cc1ccccc1)NC(=O)[C@H](Cc1ccc(O)cc1)NC(=O)[C@H](CO)NC(=O)[C@H](Cc1c[nH]c2ccccc12)NC(=O)[C@H](Cc1cnc[nH]1)NC(=O)[C@@H]1CCC(=O)N1)C(=O)N[C@@H](CCCNC(=N)N)C(=O)N1CCC[C@H]1C(=O)NNC(N)=O was tested. Which Activity (Rattus norvegicus [13]) did it give?
A: inactive

Q: And the Activity (Rattus norvegicus [5])?
A: Active

Q: And the “fold change (FC)” value (Rattus norvegicus [3])?
A: 5
